Data: ChEMBL document CHEMBL1781898, “Orally active achiral N-hydroxyformamide inhibitors of ADAM-TS4 (aggrecanase-1) and ADAM-TS5 (aggrecanase-2) for the treatment of osteoarthritis” (Bioorg Med Chem Lett, 2011)
Values after ≈ are worked out from the molar mass of the structure shown. Active and inactive are the calls of the source. The calls are words filed in the database; no cut-off is given here.

How the values were obtained:
[1] = target: T1, A disintegrin and metalloproteinase with thrombospondin motifs 5 (Homo sapiens, UniProt Q9UNA0); assay: Inhibition of ADAMTS-5 assessed as substrate cleavage after 16 hrs by fluorescence assay
T1 sequence (Q9UNA0 whole entry): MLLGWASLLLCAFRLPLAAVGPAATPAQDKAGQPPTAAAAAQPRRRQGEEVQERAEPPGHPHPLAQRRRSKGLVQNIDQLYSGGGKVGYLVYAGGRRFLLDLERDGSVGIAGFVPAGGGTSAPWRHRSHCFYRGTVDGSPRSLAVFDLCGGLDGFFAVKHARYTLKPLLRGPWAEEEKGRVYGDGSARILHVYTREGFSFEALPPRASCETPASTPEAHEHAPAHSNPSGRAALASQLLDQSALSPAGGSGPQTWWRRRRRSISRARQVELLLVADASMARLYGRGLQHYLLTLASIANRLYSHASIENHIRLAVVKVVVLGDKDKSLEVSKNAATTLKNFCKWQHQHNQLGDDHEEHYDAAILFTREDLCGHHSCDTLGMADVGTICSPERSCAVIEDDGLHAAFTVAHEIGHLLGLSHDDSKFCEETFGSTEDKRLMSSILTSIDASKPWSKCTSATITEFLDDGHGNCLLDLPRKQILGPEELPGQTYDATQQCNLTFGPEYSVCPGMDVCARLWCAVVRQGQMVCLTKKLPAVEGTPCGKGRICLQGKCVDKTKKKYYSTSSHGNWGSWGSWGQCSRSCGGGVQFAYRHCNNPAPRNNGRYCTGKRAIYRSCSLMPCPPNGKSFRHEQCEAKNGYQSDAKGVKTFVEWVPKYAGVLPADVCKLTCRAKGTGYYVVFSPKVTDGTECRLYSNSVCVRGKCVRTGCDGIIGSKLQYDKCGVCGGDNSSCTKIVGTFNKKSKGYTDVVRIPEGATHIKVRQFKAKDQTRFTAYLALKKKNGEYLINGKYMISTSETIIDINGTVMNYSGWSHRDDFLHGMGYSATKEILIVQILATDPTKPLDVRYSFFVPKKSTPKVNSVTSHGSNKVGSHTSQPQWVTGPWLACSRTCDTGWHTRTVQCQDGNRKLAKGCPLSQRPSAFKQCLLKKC
Summary of the method: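 Enzyme inhibition IC50s derived from at least six measurements, standard errors normally <5% within an assay; a standard compound run to keep assay-to-assay variability within twofold.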

Cytochrome P450 3A4 = Cytochrome P450 3A4 (Homo sapiens, UniProt P08684); assay: Inhibition of CYP3A4; format: ADME
Summary of the method: (§1)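 Inhibition of cytochrome P450 isoforms 1A2, 2C9, 2C19, 2D6 and 3A4, reported as pIC50.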

[2] = Intrinsic clearance in human liver microsomes; format: ADME, Microsome
Summary of the method: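 Human liver microsome metabolism; intrinsic clearance expressed as μL/min/mg, reported as mean of eight separate experiments.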

[3] = Lipophilicity, log D of the compound; format: physicochemical; conditions: octanol/water
[4] = Thermodynamic solubility of the compound in phosphate buffer at pH 7.4 after 24 hrs; format: physicochemical; conditions: read-out: Therm_solubility
[5] = Free drug level in human; format: ADME, organism-based; conditions: in vivo
[6] = Free drug level in rat; format: ADME, organism-based; conditions: in vivo
[7] = Free drug level in dog; format: ADME, organism-based, Canis lupus familiaris; conditions: in vivo
[8] = Intrinsic clearance in human hepatocytes measured per million cells; format: ADME, cell-based, Liver, Hepatocyte
Summary of the method: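 Human hepatocyte metabolism; intrinsic clearance expressed as μL/min/10⁶ cells, reported as mean of six separate experiments.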

[9] = Apparent permeability across apical to basolateral side in human Caco2 cells at 10 uM; format: ADME, cell-based; conditions: Caco-2
[10] = Apparent permeability across basolateral to apical side in human Caco2 cells at 10 uM; format: ADME, cell-based; conditions: Caco-2
[11] = Clearance in mouse; format: ADME, organism-based; conditions: in vivo
[12] = Half life in mouse; format: ADME, organism-based; conditions: in vivo
[13] = Volume of distribution at steady state in mouse; format: ADME, organism-based; conditions: in vivo, read-out: Vdss
[14] = Half life in rat at 2 mg/kg, iv and 3 to 10 mg/kg, po; format: ADME, organism-based; conditions: in vivo
[15] = Volume of distribution at steady state in rat at 2 mg/kg, iv and 3 to 10 mg/kg, po; format: ADME, organism-based; conditions: in vivo, read-out: Vdss
[16] = Clearance in dog at 1 mg/kg, iv and 1 mg/kg, po; format: ADME, organism-based, Canis lupus familiaris; conditions: in vivo
[17] = Volume of distribution at steady state in dog at 1 mg/kg, iv and 1 mg/kg, po; format: ADME, organism-based, Canis lupus familiaris; conditions: in vivo, read-out: Vdss
[18] = Oral bioavailability in rat; format: ADME, organism-based; conditions: in vivo
[19] = Oral bioavailability in dog; format: ADME, organism-based, Canis lupus familiaris; conditions: in vivo
Homo sapiens [20] = species on record: Homo sapiens; assay: Inhibition of aggrecanase activity in IL-1, OSM and plasminogen-stimulated human articular cartilage explant assessed as reduction in CTXII peptide release at 10 uM after 14 days
Homo sapiens [21] = species on record: Homo sapiens; assay: Inhibition of aggrecanase activity in IL-1, OSM and plasminogen-stimulated human articular cartilage explant assessed as reduction in CTXII peptide release at 10 uM after 21 days
Summary of the method: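 Human cartilage stimulated with interleukin-1, oncostatin-M and plasminogen for 21 days, without or with 10 µM compound.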

Cavia porcellus = assay: Inhibition of ADAMTS4 in sc dosed Dunkin hartley guinea pig spontaneous osteoarthritis model assessed as reduction in NITEGE release in medial cartilage at concentration equivalent to 4 to 7 fold human ADAMTS4 FRET IC50 administered for 7 days; format: functional, organism-based
Summary of the method: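 Compound given for 7 days via subcutaneous mini-pump; articular cartilage then dissected from medial tibial plateau of hind knee joints and NITEGE neo-epitope levels measured in cartilage extracts versus vehicle-treated animals; significance P < 0.05.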

Cytochrome P450 1A2 = target: T2, Cytochrome P450 1A2 (Homo sapiens, UniProt P05177); assay: Inhibition of CYP1A2; format: ADME; summary of the method: as §1
T2 sequence (P05177 whole entry): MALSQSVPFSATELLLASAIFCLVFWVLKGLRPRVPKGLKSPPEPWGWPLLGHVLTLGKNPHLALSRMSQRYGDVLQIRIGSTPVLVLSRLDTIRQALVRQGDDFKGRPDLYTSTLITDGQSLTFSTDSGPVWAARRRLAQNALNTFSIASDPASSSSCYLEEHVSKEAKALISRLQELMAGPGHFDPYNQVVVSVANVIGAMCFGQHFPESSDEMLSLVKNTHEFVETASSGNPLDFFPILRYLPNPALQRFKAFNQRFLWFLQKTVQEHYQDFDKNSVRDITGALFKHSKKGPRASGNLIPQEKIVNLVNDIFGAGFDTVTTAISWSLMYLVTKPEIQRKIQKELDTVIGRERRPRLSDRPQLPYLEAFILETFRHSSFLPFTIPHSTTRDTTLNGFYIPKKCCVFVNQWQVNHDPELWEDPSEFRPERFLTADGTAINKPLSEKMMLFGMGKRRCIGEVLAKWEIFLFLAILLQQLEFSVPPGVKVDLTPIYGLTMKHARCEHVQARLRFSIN

Cytochrome P450 2C9 = Cytochrome P450 2C9 (Homo sapiens, UniProt P11712); assay: Inhibition of CYP2C9; format: ADME; summary of the method: as §1
Cytochrome P450 2D6 = Cytochrome P450 2D6 (Homo sapiens, UniProt P10635); assay: Inhibition of CYP2D6; format: ADME; summary of the method: as §1
Cytochrome P450 2C19 = Cytochrome P450 2C19 (Homo sapiens, UniProt P33261); assay: Inhibition of CYP2C19; format: ADME; summary of the method: as §1
[22] = target: Voltage-gated inwardly rectifying potassium channel KCNH2 (Homo sapiens, UniProt Q12809)
Sequence of Voltage-gated inwardly rectifying potassium channel KCNH2 (Q12809 whole entry): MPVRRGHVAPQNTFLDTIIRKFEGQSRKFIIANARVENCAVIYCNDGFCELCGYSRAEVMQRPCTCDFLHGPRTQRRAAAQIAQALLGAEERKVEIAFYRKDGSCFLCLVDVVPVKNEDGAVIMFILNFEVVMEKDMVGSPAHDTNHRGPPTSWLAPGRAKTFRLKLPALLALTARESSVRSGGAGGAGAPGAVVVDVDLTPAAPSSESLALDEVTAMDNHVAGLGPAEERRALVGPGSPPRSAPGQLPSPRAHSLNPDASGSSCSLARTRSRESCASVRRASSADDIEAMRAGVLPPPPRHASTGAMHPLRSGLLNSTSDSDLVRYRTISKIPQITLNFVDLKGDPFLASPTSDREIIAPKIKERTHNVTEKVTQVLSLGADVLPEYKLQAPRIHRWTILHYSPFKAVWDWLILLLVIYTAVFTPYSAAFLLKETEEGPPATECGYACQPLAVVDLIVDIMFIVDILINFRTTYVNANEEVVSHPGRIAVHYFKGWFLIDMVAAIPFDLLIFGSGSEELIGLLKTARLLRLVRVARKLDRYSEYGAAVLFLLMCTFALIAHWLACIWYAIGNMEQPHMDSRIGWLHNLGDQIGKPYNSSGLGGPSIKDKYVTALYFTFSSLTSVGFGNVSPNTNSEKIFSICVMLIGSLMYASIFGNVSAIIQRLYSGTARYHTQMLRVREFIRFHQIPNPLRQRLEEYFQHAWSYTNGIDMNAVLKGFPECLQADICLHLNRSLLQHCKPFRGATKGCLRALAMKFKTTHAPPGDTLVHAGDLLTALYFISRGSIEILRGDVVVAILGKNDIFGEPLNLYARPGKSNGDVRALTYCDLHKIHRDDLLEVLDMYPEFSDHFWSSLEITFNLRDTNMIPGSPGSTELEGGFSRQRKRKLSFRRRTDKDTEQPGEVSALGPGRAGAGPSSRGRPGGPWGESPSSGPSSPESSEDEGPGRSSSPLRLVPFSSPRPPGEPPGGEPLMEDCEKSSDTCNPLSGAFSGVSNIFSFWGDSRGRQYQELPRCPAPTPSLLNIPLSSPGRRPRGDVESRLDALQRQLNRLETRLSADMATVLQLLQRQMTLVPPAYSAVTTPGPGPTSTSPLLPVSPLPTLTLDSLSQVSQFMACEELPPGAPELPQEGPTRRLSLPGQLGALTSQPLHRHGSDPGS

Sequence of Cytochrome P450 2C19 (P33261 whole entry): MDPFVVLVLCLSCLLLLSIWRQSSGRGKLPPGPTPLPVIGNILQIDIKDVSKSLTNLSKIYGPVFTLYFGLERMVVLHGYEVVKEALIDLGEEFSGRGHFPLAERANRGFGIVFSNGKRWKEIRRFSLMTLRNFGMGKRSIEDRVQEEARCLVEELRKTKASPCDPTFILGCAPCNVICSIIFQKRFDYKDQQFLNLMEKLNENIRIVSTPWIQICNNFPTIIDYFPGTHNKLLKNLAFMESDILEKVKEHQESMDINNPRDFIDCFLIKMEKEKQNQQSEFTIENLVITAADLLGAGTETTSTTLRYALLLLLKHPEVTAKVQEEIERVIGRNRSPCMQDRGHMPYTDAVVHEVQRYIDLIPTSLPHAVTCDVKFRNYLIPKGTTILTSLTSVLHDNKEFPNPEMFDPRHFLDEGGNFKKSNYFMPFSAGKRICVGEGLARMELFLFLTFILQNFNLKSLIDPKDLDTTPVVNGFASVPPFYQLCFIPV
Sequence of Cytochrome P450 2C9 (P11712 whole entry): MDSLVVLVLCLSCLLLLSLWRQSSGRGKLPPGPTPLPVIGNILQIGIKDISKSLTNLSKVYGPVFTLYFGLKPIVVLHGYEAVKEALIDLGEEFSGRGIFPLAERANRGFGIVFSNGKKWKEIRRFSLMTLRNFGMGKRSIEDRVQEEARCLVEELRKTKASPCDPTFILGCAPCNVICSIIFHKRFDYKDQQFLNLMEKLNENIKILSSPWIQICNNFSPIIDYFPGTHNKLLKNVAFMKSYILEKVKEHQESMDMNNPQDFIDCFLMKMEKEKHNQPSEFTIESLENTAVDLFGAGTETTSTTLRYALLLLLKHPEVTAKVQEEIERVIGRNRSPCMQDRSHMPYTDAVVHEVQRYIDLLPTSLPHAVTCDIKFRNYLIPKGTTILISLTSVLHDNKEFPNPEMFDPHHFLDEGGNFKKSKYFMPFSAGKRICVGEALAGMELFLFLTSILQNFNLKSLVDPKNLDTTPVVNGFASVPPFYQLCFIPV
Sequence of Cytochrome P450 2D6 (P10635 whole entry): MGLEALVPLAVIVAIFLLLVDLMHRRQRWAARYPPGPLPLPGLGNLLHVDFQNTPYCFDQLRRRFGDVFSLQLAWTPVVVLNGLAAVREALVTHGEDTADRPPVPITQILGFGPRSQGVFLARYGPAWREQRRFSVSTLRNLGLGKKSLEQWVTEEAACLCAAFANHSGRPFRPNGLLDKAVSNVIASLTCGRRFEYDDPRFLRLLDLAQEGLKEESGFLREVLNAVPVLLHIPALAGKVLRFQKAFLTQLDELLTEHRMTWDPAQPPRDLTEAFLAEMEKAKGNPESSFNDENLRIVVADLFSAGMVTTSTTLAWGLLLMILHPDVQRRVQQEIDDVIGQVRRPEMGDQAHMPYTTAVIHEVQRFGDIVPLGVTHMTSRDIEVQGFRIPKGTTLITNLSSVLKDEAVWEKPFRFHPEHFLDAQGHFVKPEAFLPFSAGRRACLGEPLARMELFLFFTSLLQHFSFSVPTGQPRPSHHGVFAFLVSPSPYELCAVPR
Sequence of Cytochrome P450 3A4 (P08684 whole entry, canonical isoform): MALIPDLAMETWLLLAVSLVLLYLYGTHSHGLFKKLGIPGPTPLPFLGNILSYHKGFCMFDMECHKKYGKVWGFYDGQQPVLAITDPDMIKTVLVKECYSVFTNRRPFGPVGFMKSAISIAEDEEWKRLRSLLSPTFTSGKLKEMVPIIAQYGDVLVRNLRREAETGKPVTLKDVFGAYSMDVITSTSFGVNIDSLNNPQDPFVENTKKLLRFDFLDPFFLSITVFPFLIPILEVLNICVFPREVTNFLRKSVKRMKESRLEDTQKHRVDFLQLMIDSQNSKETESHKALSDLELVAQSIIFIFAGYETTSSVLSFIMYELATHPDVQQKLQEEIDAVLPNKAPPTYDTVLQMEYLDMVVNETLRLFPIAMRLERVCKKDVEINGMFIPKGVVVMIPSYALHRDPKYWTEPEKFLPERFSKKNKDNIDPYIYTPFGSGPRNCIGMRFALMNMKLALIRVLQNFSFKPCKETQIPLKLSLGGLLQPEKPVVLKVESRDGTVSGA

- IC50 [1]: 0.023 µM
- inhibition (INH) (Cytochrome P450 3A4): Not Active
- microsomal CLint [2]: 29.4 µL/min/mg
- logD [3]: 1.6
- solubility thermodynamic at 24 h [4]: 150 µM (≈ 76.7 µg/mL)
- fraction unbound [5]: 0.11
- fraction unbound [6]: 0.22
- fraction unbound [7]: 0.25
- hepatocyte CLint [8]: < 2 µL/min/1e6 cells
- Papp A→B at 10 µM [9]: 5.3 ×10⁻⁶ cm/s
- Papp B→A at 10 µM [10]: 10.9 ×10⁻⁶ cm/s
- clearance [11]: 16.8 mL/min/kg
- half-life [12]: 5.4 h
- Vd [13]: 7.2 L/kg
- half-life [14]: 11 h
- Vd [15]: 7.4 L/kg
- clearance [16]: 20.7 mL/min/kg
- Vd [17]: 9.2 L/kg
- bioavailability [18]: 1%
- bioavailability [19]: 20%
- inhibition (Homo sapiens [20]): Active
- inhibition (Homo sapiens [21]): Active
- inhibition (INH) (Cytochrome P450 1A2): Not Active
- inhibition (INH) (Cytochrome P450 2C9): Not Active
- inhibition (INH) (Cytochrome P450 2D6): Not Active
- inhibition (INH) (Cytochrome P450 2C19): Not Active
SMILES: Cc1noc(C)c1CCC1CCN(S(=O)(=O)C[C@](C)(C[C@H](C)c2ncc(F)cn2)N(O)C=O)CC1
- inhibition (Cavia porcellus): Active
- IC50 [22]: 65 µM
